ChEMBL document CHEMBL3414544, “PAINS in the assay: chemical mechanisms of assay interference and promiscuous enzymatic inhibition observed during a sulfhydryl-scavenging HTS” (J Med Chem, 2015)
Calls of active or inactive are those of the source. Unless noted, the rule behind the calls is not given here.

Experiments:
[1] = biological target: T1, Histone acetyltransferase RTT109 (Saccharomyces cerevisiae (strain ATCC 204508 / S288c) (Baker's yeast), UniProt Q07794); experiment: Inhibition of Vps75-stimulated recombinant Saccharomyces cerevisiae histone acetyltransferase Rtt109 using Asf1-dH3-H4 as substrate assessed as coenzyme A production after 45 mins by CPM based HTS assay
T1 sequence (Q07794 whole entry): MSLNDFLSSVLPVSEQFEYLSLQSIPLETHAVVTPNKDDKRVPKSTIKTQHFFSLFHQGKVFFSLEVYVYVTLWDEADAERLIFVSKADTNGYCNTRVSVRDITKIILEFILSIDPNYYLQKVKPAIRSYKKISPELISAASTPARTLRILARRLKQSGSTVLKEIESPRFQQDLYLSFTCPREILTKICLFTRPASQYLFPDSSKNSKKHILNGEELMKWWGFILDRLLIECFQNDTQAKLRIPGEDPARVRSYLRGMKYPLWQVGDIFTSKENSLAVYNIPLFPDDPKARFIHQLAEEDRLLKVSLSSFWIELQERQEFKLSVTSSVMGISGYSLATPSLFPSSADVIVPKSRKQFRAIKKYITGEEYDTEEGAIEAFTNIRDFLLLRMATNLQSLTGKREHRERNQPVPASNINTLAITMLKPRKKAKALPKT
In short: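 Recombinant Rtt109–Vps75 at 50 nM, with Asf1–dH3–H4 as substrate and acetyl-CoA as acetyl donor. Buffer contained freshly prepared 0.01% Triton X-100. The CoA product was detected by fluorescence of its CPM adduct. Plates had Z′ ≥0.5. IC50 came from a four-parameter variable-slope fit.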

[2] = biological target: T2, Histone acetyltransferase RTT109 (Saccharomyces cerevisiae (strain ATCC 204508 / S288c) (Baker's yeast)) (UniProt Q07794); experiment: Inhibition of Vps75-stimulated recombinant Saccharomyces cerevisiae histone acetyltransferase Rtt109 assessed as H3K56 acetylated product at […] after 45 mins by Slot bolt inhibiton assay
T2 sequence (whole entry): T1 sequence (Q07794 whole entry)

[3] = biological target: T2, Histone acetyltransferase RTT109 (Saccharomyces cerevisiae (strain ATCC 204508 / S288c) (Baker's yeast)); experiment: Inhibition of Vps75-stimulated recombinant Saccharomyces cerevisiae histone acetyltransferase Rtt109 assessed as H3K27 acetylated product at […] after 45 mins by Slot bolt inhibiton assay
[4] = Fluorescence quenching assessed as fluorescence signal reduction at 10 uM after 10 mins; type: physicochemical
In short: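 CPM (20 μM final) and CoA (5 μM final) reacted to completion in assay buffer (stable plateau, usually ~5 min); adduct solution added to wells preplated with compound; shaken 5 min, equilibrated 5 min at room temperature; fluorescence intensity read as percent signal reduction versus DMSO controls. Flagged as quencher at >20% signal reduction at 10 μM final compound.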

[5] = Fluorescence quenching in HTS buffer assessed as fluorescence signal reduction at 10 uM after 10 mins; type: physicochemical
[6] = Fluorescence quenching in HTS buffer with […] CoA assessed as fluorescence signal reduction at 10 uM after 10 mins; type: physicochemical
[7] = Chemical stability of the compound in HTS buffer assessed as GSH adduct formation by UPLC-MS analysis; type: physicochemical
In short: (§1)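 Compound (typically 0.5 mM final) incubated in HTS buffer (pH 8.0) for 5, 15 or 30 min, then reduced glutathione added (2 equiv per 1 equiv compound); aliquots analysed by UPLC–MS (BEH C18 column, ELS and 254 nm traces) 5 min after GSH addition, and the same sample re-analysed 15 min later. HTS-like conditions but 5% DMSO, no detergent.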

[8] = biological target: T1, Histone acetyltransferase RTT109; experiment: Inhibition of Vps75-stimulated recombinant Saccharomyces cerevisiae histone acetyltransferase Rtt109 using [3H]-acetyl-CoA assessed as acetate incorporation after 30 mins by liquid scintillation counting; conditions: read-out: IC50
[9] = biological target: T3, Histone acetyltransferase p300 (Homo sapiens, UniProt Q09472); experiment: Inhibition of recombinant histone acetyltransferase p300 (unknown origin) using dH3-H4 tetramer and [3H]-acetyl-CoA assessed as acetate incorporation […] by liquid scintillation counting; conditions: read-out: IC50
[10] = biological target: Histone acetyltransferase GCN5 (Saccharomyces cerevisiae S288c, UniProt Q03330); experiment: Inhibition of yeast histone acetyltransferase Gcn5-Ada2-Ada3 complex using tetramer and [3H]-acetyl-CoA assessed as acetate incorporation after 30 mins by liquid scintillation counting; conditions: read-out: IC50
[11] = biological target: T2, Histone acetyltransferase RTT109 (Saccharomyces cerevisiae (strain ATCC 204508 / S288c) (Baker's yeast)); experiment: Inhibition of Vps75-stimulated recombinant Saccharomyces cerevisiae histone acetyltransferase Rtt109 using [3H]-acetyl-CoA assessed as acetate incorporation […] by liquid scintillation counting in presence of 1 mM DTT
[12] = biological target: Histone acetyltransferase GCN5 (Saccharomyces cerevisiae S288c) (UniProt Q03330); experiment: Inhibition of yeast histone acetyltransferase Gcn5-Ada2-Ada3 complex using tetramer and [3H]-acetyl-CoA assessed as acetate incorporation […] by liquid scintillation counting in presence of 1 mM DTT
[13] = biological target: T4, Lupus La protein (Homo sapiens) (UniProt P05455); experiment: Induction of thiol reactivity with La protein (unknown origin) using […] assessed as protein reactivity by ALARM NMR
T4 sequence (whole entry): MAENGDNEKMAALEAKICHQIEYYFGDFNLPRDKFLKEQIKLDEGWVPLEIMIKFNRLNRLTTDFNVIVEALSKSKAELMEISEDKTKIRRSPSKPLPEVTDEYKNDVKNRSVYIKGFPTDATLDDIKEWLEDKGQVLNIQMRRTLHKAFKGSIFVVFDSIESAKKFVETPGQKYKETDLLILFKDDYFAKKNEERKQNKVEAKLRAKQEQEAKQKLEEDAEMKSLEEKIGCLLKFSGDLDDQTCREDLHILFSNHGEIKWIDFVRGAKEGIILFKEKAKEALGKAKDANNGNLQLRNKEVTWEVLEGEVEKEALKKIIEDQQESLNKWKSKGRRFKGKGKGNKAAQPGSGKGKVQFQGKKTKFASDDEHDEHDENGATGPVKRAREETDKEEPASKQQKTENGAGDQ
In short: (§2)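 ALARM NMR with recombinant La antigen expressed in E. coli Rosetta, 15N-labelled and 13C-labelled at Leu/Ile δ-methyl and Val γ-methyl groups; protein pre-reduced with 20 mM DTT then dialysed DTT-free under N2.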

[14] = biological target: T4, Lupus La protein (Homo sapiens); experiment: Induction of thiol reactivity with La protein (unknown origin) using […] assessed as protein reactivity by ALARM NMR in presence of 20 mM DTT; in short: as §2
[15] = Fluorescence quenching in HTS buffer with 20 uM 7-diethylamino-3-(4'-maleimidyl-phenyl)-4-methylcoumarin assessed as fluorescence signal reduction at 10 uM after 10 mins; type: physicochemical
[16] = biological target: T3, Histone acetyltransferase p300; experiment: Inhibition of recombinant histone acetyltransferase p300 (unknown origin) using dH3-H4 tetramer and [3H]-acetyl-CoA assessed as acetate incorporation after 5 mins by liquid scintillation counting in presence of 1 mM DTT
[17] = Chemical stability of the compound in HTS buffer assessed as GSH adduct formation measured as retention time after 5 mins by UPLC-MS analysis; type: physicochemical; in short: as §1
[18] = Chemical stability of the compound in HTS buffer assessed as GSH adduct formation measured as retention time after 15 mins by UPLC-MS analysis; type: physicochemical; conditions: 0.25 h; in short: as §1

Sequence of Histone acetyltransferase GCN5 (Q03330 whole entry): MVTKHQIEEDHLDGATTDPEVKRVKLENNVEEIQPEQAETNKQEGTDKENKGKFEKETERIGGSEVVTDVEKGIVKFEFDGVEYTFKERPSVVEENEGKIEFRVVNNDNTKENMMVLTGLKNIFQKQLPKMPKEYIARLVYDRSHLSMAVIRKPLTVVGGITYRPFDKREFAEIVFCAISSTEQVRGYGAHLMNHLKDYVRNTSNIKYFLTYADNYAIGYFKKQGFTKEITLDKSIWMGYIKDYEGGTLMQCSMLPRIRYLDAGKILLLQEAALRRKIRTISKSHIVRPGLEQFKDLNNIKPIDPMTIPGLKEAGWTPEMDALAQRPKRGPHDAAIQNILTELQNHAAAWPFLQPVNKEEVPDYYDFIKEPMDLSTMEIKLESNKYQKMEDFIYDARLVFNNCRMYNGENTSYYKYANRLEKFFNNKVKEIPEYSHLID
Sequence of Histone acetyltransferase GCN5 (Saccharomyces cerevisiae S288c) (Q03330 whole entry): as above
T3 sequence (Q09472 whole entry): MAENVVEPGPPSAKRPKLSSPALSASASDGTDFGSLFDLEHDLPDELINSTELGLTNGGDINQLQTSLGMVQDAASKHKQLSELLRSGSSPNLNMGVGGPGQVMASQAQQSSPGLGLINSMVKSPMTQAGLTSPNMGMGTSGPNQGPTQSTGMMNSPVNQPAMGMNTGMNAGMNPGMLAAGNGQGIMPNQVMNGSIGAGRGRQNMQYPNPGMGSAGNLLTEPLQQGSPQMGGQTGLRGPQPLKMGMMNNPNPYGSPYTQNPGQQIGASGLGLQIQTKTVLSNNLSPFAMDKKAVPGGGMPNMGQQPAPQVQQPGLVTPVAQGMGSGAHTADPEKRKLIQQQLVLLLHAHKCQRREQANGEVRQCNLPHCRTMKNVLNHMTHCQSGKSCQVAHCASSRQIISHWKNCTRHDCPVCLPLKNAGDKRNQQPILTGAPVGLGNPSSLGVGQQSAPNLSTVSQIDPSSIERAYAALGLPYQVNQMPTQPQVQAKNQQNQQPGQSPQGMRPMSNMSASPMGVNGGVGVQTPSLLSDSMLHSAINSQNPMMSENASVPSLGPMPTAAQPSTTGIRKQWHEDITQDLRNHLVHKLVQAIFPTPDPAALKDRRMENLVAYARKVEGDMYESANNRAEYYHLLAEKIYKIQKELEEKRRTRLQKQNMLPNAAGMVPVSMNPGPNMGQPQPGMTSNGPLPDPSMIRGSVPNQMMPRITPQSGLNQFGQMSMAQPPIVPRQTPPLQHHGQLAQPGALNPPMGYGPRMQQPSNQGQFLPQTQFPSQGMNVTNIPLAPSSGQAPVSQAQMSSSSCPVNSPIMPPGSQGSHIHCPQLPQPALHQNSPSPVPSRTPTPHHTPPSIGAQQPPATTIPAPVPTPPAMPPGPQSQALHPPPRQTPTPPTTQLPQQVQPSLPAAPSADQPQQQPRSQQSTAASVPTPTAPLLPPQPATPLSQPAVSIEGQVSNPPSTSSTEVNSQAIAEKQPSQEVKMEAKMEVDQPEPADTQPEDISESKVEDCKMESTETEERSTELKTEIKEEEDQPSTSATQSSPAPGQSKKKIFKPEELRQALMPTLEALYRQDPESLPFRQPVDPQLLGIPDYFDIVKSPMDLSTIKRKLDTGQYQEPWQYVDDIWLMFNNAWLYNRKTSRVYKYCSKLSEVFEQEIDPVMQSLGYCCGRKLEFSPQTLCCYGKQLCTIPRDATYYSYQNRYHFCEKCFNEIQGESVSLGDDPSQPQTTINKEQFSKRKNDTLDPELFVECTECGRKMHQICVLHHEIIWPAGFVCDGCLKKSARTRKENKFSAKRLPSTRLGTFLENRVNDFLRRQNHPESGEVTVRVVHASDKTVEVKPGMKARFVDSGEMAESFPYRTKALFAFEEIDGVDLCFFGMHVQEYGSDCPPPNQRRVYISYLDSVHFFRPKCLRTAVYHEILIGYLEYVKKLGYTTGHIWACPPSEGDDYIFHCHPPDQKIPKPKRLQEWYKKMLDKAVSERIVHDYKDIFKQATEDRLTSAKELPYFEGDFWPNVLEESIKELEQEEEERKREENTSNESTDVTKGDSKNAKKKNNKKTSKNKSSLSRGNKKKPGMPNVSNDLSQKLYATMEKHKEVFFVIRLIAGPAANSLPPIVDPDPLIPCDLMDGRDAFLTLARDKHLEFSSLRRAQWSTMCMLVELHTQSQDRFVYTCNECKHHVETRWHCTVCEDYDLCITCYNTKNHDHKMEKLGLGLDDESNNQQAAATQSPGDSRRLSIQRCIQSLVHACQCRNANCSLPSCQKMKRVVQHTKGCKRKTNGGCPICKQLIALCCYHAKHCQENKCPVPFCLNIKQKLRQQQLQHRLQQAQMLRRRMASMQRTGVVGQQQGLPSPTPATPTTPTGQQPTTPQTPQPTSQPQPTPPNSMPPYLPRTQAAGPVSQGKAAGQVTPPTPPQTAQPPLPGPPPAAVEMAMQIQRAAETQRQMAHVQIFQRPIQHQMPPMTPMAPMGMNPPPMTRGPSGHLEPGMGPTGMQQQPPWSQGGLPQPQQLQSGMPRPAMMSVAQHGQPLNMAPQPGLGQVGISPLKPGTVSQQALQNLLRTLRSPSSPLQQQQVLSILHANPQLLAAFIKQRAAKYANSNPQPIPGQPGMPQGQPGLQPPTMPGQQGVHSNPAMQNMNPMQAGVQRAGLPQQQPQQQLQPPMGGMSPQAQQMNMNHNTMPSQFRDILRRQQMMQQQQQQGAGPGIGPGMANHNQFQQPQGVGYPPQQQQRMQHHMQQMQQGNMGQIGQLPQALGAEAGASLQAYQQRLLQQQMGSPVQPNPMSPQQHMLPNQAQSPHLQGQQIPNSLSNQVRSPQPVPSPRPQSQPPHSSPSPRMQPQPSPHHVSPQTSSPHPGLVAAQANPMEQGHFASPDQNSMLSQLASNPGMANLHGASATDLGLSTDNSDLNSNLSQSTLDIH

Structure (SMILES)	IC50 ([1]; read-out: IC50)	Activity [2]	Activity [3]	Activity [4]	Activity [5]	Activity [6]	Stability [7]	IC50 [8]	IC50 [9]	IC50 [10]	Activity [11]	Activity [12]	Activity [13]	Activity [14]	Activity [15]	Activity [16]	Retention_time [17]	Retention_time [18]	IC50 [1]
O=C(O)c1ccc(-n2nnnc2SC2=CS(=O)(=O)c3ccccc32)cc1	8.8 µM	Active	Active	Not Active	Not Active	Not Active	Unstable	15 µM	7.5 µM	11 µM	Active	Active	Active	inactive	Not Active	Active	–	–	–
O=S(=O)(Nc1cc(Cl)c(O)c2ccccc12)c1ccc(Br)cc1	2.5 µM	Active	Active	Not Active	Not Active	Not Active	–	1.6 µM	1.8 µM	1.2 µM	Active	Active	–	–	Not Active	Active	3.65 min	3.28 min	–
O=C1CC(Sc2nnc(-c3ccccc3O)o2)C(=O)N1c1ccc(Br)cc1 (stereo not given)	15 µM	Active	Active	Not Active	Not Active	Not Active	Unstable	3.9 µM	3.7 µM	27 µM	Active	Active	Active	inactive	Not Active	Active	–	–	–
O=[N+]([O-])c1cc(Br)c2nsnc2c1Sc1ncnc2[nH]cnc12	2.8 µM	Active	Active	Not Active	Not Active	Not Active	Unstable	3.9 µM	2.2 µM	4.6 µM	Active	Active	Active	inactive	Not Active	Active	–	–	–
CNc1nc(-c2ccccc2)[n+](-c2ccccc2)s1.[Cl-]	–	Active	Active	Not Active	Not Active	Not Active	Unstable	–	1.9 µM	7.5 µM	Active	Active	Active	inactive	Not Active	Active	–	–	–
O=S(=O)(Nc1cc(Sc2nnnn2-c2ccccc2)c(O)c2ccccc12)c1ccccc1	–	Active	Active	Not Active	Not Active	Not Active	–	–	3.1 µM	–	Active	Active	–	–	Not Active	Active	3.4 min	3.28 min	–
O=C(O)CCSc1cc(NS(=O)(=O)c2ccc(Br)cc2)c2ccccc2c1O	–	–	–	Not Active	Not Active	Not Active	–	0.52 µM	1 µM	0.65 µM	–	Active	Active	inactive	Active	Active	3.67 min	3.28 min	Not Active
O=C(O)CSc1cc(NS(=O)(=O)c2ccc(C(=O)O)cc2)c2ccccc2c1O	–	–	–	Not Active	Not Active	Not Active	–	0.15 µM	0.66 µM	1.3 µM	–	Active	–	–	Active	Active	3.27 min	3.28 min	Not Active
